Experimental data from ChEMBL document CHEMBL2157921, “Identification of novel 3,5-diarylpyrazoline derivatives containing salicylamide moiety as potential anti-melanoma agents” (Bioorg Med Chem Lett, 2012).

Assays:
[1] = Inhibition of mouse full length GST-tagged BRAF V600E mutant using MEK1 as substrate incubated for 1 hr prior to substrate addition measured after 25 min by gel electrophoresis
Procedure, shortened: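 Kinase activity was read out as BRAF V600E-mediated phosphorylation of MEK. Results are given as IC50 values.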

[2] = Antiproliferative activity against human WM266.4 cells expressing BRAF V600E mutant after 24 hrs by MTT assay; assay type: functional; settings: WM 266-4, 24 h
[3] = Antiproliferative activity against human WM1361 cells expressing wild type BRAF after 24 hrs by MTT assay; assay type: functional, cell-based; settings: WM1361, 24 h
[4] = molecular target: Serine/threonine-protein kinase B-raf (Homo sapiens, UniProt P15056, V600E); test: Inhibition of BRAF V600E mutant in human WM266.4 cells assessed as inhibition of ERK1/2 phosphorylation by ELISA; assay type: cell-based
[5] = molecular target: Epidermal growth factor receptor (Homo sapiens, UniProt P00533); test: Inhibition of EGFR
[6] = molecular target: Receptor tyrosine-protein kinase erbB-2 (Homo sapiens, UniProt P04626); test: Inhibition of HER2
[7] = Inhibition of bovine FAK isolated from brain after 20 mins by turbidimetric analysis; design: species or system Bos taurus
Aurora kinase A = molecular target: T1, Aurora kinase A (Homo sapiens, UniProt O14965); test: Inhibition of human recombinant Aurora A kinase using PLK as substrate incubated for 15 mins prior to substrate addition measured after 60 mins by immunofluorescence method
T1 sequence (O14965 whole entry): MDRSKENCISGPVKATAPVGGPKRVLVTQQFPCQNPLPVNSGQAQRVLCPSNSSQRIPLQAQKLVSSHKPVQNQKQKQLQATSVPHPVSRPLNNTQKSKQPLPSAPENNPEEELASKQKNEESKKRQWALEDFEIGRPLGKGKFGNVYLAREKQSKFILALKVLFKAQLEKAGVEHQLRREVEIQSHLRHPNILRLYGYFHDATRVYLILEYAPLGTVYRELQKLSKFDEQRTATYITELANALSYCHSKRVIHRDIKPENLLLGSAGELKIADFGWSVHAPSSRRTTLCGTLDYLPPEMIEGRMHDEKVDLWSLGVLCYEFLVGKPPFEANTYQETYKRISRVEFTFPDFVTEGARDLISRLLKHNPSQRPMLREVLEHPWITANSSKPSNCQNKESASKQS

[8] = molecular target: Vascular endothelial growth factor receptor 2 (Homo sapiens, UniProt P35968); test: Inhibition of VEGFR2 using gastrin as substrate after 60 mins by immunofluorescence method
Chain of Vascular endothelial growth factor receptor 2 (P35968 whole entry): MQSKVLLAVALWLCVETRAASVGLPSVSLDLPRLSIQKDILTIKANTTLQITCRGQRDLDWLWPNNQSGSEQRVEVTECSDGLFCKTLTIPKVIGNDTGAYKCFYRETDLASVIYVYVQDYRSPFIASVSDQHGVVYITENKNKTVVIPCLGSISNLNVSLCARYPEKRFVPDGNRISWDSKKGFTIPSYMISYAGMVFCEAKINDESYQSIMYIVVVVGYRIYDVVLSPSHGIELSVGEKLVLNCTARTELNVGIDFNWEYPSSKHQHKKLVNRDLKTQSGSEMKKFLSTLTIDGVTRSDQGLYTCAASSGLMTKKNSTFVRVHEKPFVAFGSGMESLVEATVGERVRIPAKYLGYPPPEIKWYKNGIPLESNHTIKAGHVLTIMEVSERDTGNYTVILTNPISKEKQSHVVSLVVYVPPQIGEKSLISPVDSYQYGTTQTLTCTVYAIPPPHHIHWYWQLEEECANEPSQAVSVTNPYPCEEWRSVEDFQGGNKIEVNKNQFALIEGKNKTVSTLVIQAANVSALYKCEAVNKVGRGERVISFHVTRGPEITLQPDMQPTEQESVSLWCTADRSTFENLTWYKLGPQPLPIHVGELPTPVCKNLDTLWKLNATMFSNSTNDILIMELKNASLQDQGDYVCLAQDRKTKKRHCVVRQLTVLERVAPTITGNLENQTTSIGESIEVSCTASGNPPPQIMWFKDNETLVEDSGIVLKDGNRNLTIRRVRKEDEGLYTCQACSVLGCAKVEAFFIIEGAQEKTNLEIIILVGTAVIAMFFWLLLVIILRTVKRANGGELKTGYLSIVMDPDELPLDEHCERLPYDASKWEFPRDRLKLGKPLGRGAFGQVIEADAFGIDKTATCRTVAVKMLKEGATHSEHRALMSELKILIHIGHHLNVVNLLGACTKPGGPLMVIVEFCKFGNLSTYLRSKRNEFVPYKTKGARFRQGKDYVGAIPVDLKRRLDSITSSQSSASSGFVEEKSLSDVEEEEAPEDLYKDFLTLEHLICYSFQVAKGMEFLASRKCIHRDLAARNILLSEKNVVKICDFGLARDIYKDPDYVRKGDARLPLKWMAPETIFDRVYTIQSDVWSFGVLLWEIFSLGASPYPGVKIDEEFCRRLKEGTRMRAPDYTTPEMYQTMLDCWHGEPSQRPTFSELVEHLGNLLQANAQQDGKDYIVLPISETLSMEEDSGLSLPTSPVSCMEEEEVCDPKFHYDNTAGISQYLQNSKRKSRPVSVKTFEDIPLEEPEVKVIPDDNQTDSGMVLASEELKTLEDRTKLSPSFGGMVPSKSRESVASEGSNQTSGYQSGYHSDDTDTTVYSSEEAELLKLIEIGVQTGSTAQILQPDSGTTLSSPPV

Chain of Epidermal growth factor receptor (P00533 whole entry): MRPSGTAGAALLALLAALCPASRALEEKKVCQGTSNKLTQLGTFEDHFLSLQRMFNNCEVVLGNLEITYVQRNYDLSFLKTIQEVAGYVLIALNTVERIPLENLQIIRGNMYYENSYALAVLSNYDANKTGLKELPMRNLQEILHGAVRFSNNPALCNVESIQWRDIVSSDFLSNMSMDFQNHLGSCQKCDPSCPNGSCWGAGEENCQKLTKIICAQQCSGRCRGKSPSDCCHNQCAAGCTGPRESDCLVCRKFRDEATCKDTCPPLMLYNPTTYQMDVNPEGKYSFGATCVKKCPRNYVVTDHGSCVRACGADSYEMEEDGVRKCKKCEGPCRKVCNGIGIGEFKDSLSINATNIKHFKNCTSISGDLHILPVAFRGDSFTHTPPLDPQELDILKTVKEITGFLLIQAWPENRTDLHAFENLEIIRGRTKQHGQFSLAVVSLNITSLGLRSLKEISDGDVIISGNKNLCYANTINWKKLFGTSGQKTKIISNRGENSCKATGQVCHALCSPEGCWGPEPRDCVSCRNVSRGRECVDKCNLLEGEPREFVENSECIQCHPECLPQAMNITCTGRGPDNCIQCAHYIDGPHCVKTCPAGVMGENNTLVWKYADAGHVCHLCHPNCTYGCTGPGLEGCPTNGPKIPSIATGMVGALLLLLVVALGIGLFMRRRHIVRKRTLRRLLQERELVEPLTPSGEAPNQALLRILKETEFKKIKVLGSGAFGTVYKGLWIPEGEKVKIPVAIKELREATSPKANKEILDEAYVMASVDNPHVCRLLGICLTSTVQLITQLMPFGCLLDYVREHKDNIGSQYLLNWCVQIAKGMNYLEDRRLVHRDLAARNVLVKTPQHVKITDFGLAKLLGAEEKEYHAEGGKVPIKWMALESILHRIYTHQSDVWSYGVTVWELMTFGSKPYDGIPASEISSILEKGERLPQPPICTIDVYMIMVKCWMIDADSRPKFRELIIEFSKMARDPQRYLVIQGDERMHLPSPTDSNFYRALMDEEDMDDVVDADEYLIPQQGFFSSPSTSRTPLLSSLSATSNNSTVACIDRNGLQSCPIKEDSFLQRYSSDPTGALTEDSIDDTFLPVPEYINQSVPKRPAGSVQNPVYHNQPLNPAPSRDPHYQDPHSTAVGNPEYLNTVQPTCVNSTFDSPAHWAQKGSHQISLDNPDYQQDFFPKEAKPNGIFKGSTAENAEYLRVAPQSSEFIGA
Chain of Serine/threonine-protein kinase B-raf (P15056 2-766 V600E limits assumed): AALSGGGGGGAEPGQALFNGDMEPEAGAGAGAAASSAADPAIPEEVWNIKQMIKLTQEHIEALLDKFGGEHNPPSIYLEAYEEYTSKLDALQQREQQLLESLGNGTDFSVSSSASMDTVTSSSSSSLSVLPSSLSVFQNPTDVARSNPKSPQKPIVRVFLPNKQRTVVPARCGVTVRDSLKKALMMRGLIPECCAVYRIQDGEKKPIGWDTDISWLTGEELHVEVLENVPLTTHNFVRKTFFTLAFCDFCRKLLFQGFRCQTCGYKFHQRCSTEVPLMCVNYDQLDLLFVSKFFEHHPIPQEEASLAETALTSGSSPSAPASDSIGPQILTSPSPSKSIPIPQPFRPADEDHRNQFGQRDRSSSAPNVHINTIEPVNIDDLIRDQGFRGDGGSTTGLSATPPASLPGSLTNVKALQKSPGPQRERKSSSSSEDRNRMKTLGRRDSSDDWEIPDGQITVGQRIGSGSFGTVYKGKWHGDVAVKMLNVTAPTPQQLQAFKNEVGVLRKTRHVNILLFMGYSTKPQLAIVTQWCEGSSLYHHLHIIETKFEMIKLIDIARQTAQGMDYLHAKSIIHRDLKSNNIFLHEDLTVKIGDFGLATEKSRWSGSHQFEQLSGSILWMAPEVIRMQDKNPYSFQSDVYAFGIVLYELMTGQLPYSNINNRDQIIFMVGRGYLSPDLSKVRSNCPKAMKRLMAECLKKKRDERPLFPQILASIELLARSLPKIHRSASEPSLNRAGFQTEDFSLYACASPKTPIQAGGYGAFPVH
Chain of Receptor tyrosine-protein kinase erbB-2 (P04626 whole entry): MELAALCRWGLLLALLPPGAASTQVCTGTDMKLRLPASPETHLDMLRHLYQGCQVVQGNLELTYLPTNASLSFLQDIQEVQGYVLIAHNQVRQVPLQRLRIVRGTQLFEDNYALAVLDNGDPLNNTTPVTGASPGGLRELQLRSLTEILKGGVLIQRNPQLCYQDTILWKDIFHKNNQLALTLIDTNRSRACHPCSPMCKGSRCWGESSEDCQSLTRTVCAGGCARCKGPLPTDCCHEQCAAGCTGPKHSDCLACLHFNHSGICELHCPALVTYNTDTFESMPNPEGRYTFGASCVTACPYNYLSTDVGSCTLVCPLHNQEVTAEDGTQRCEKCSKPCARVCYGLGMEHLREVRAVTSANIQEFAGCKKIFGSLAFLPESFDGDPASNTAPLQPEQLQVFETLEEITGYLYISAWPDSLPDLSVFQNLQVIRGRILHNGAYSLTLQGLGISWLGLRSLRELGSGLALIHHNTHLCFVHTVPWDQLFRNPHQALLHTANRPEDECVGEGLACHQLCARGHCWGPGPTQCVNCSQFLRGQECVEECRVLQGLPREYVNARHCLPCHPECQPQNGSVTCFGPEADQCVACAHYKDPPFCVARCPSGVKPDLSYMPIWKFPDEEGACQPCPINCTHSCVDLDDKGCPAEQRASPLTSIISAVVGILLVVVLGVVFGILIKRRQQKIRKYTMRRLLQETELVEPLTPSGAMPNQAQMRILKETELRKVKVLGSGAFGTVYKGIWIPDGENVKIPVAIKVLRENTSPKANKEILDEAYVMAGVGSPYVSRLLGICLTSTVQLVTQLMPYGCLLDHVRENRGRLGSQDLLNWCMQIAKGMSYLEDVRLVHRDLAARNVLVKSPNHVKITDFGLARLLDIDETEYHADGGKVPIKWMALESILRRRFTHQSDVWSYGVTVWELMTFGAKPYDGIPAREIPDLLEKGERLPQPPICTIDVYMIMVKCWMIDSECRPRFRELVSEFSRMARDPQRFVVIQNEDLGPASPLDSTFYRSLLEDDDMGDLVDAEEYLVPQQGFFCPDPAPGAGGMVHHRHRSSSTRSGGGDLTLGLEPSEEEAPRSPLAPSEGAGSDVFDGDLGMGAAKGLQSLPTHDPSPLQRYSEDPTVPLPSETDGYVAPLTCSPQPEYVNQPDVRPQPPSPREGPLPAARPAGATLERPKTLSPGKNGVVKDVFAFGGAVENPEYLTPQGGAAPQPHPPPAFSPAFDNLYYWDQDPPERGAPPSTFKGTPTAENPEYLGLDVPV

Row | SMILES | IC50 [1] [µM] | GI50 [2] [µM] | also measured
1 | COc1ccc(C2=NN(C(=O)c3ccc(Cl)cc3O)C(c3ccc(Br)cc3)C2)cc1 (centres undefined) | 1.38 | 2.89 | 
2 | COc1ccc(C2=NN(C(=O)c3cc(OC)ccc3O)C(c3ccc(Br)cc3)C2)cc1 (centres undefined) | 6.94 | 12.9 | 
3 | COc1ccc(C2=NN(C(=O)c3cc(Cl)ccc3O)C(c3ccc(OCc4ccccc4)cc3)C2)cc1 (centres undefined) | 5.69 | 12.9 | 
4 | COc1ccc(C2=NN(C(=O)c3cc(OC)ccc3O)C(c3ccc(OC)cc3)C2)cc1 (centres undefined) | 8.38 | > 20 | 
5 | COc1ccc(C2=NN(C(=O)c3ccc(Cl)cc3O)C(c3ccc(OC)cc3)C2)cc1 (centres undefined) | 7.04 | 13.3 | 
6 | COc1ccc(C2=NN(C(=O)c3cc(Br)ccc3O)C(c3ccc(Cl)cc3)C2)cc1 (centres undefined) | 1.21 | 2.39 | 
7 | COc1ccc(C2=NN(C(=O)c3cc(I)ccc3O)C(c3ccc(OC)cc3)C2)cc1 (centres undefined) | 13.3 | 15.6 | 
8 | COc1ccc(C2=NN(C(=O)c3cc(Cl)ccc3O)C(c3ccc(OC)cc3)C2)cc1 (centres undefined) | 9.3 | 12.6 | 
9 | CNC(=O)c1cc(Oc2ccc(NC(=O)Nc3ccc(Cl)c(C(F)(F)F)c3)cc2)ccn1 [SORAFENIB] | 0.06 | 8.1 | 
10 | COc1ccc(C2=NN(C(=O)c3cc(I)ccc3O)C(c3ccc(Cl)cc3)C2)cc1 (centres undefined) | 1.3 | 3.27 | 
11 | COc1ccc(C2=NN(C(=O)c3ccc(Cl)cc3O)C(c3ccc(Cl)cc3)C2)cc1 (centres undefined) | 0.16 | 0.24 | GI50 [3]: 12.1 µM; IC50 [4]: 810 nM; IC50 [5]: 10.5 µM; IC50 [6]: > 25 µM; IC50 [7]: > 25 µM; IC50 (Aurora kinase A): > 25 µM; IC50 [8]: > 25 µM
12 | COc1ccc(C2=NN(C(=O)c3ccc(Cl)cc3O)C(c3ccc(OCc4ccccc4)cc3)C2)cc1 (centres undefined) | 5.01 | 7.89 | 
13 | COc1ccc(C2=NN(C(=O)c3cc(Br)ccc3O)C(c3ccc(OC)cc3)C2)cc1 (centres undefined) | 4.92 | 18.4 | 
14 | COc1ccc(C2=NN(C(=O)c3cc(I)ccc3O)C(c3ccc(OCc4ccccc4)cc3)C2)cc1 (centres undefined) | 5.9 | 13 | 
15 | COc1ccc(C2=NN(C(=O)c3cc(OC)ccc3O)C(c3ccc(OCc4ccccc4)cc3)C2)cc1 (centres undefined) | 10.3 | 13.9 | 
16 | COc1ccc(C2=NN(C(=O)c3cc(OC)ccc3O)C(c3ccc(Cl)cc3)C2)cc1 (centres undefined) | 3.72 | 5.04 | 
17 | COc1ccc(C2=NN(C(=O)c3cc(Cl)ccc3O)C(c3ccc(Br)cc3)C2)cc1 (centres undefined) | 2.51 | 3.48 | 
18 | COc1ccc(C2=NN(C(=O)c3cc(Br)ccc3O)C(c3ccc(Br)cc3)C2)cc1 (centres undefined) | 3.69 | 7.4 | 
19 | COc1ccc(C2=NN(C(=O)c3cc(Cl)ccc3O)C(c3ccc(Cl)cc3)C2)cc1 (centres undefined) | 0.57 | 1.52 | 
20 | COc1ccc(C2=NN(C(=O)c3cc(Br)ccc3O)C(c3ccc(OCc4ccccc4)cc3)C2)cc1 (centres undefined) | 7.22 | 12.9 | 
21 | COc1ccc(C2=NN(C(=O)c3cc(I)ccc3O)C(c3ccc(Br)cc3)C2)cc1 (centres undefined) | 4.1 | 7.35 | 
